Laboratory results taken from the RNAGym collection of RNA variant scans (doi:10.1126/science.aae0568).
This sample holds only a part of the variants without activity.

B1: tRNA (parent)
chain: GUUCCGUUGGCGUAAUGGUAACGCGUCUCCCUCCUAAGGAGAAGACUGCGGGUUCGAGUCCCGUACGGAACG

Variants of: B1
Experiment: yeast fitness relative to wild type (ratio to wild type); higher = fitter; tRNA-Arg(CCU), competitive growth, 37 C, YPD
Summary of the method: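 Gene amplicons from the start population and from each of six end populations were read by 100-nucleotide paired-end sequencing. Those end populations came from pooled Saccharomyces cerevisiae strains carrying tRNA-Arg(CCU) gene variants at the native locus, competed in YPD at 37°C for 24 hours. Fitness relative to wild type was worked out from changes in genotype frequencies. Genotypes needed ≥ 100 starting reads, and estimates < 0.5 were set to 0.5.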

Row | Variant | yeast fitness
1 | GUUCCGUUGGCGUAAUGGUAACGGGUCUCCCUCCUAGGGAGCAGACUGCGGGUUCGAGUCCCGUACGGAUCG [C24G A37G A42C A70U] | ≤ 0.5
2 | GUUCCGUUGGCGUAAUGGUAACGGGUCUCCCUCCUAAGGCGAAGACUGCGGGUUCGAGUCCCGUACGGCACG [C24G A40C A69C] | ≤ 0.5
3 | GUUCCGUUGGCGUAAUGGUAACGGGUCUCCCUCCUAAGGAGAAGCCUGCGGGUUCGAGUCCCGUACGGUACG [C24G A45C A69U] | 0.611
4 | GUUCCGUUGGCGUAAUGGUAACGGGUCUCCCUCCUUAGGUGAAGAGUCCGGGUUCGAGUCCCGUACGGAACG [C24G A36U A40U C46G G48C] | 0.557
5 | GUUCCGUUGGCGUAAUGGUAACGGGUCUCCCUCCUAAGGCGAAGACAGCGGGUUCGAGUCCCGUACGGGACG [C24G A40C U47A A69G] | ≤ 0.5
6 | GUUCCGUUGGCGUAAUGGUAACGGGUCUCCCUCCUAAGGAGACGACUACGGGUUCGAAUCCCGUACGCAACG [C24G A43C G48A G58A G68C] | ≤ 0.5
7 | GUUCCGUUGGCGUAAUGGUAACGGGUCUCCCUCCUAAGGAGGAGACUGCGGGUUCGAGUCCCGUGCGGAACG [C24G A42G A65G] | ≤ 0.5
8 | GUUCCGUUGGCGUAAUGGUAACGGGUCUCCCUCCUGAGGCGAAGACUGCGGGUUGGAGUCCCCUACGGAACG [C24G A36G A40C C55G G63C] | ≤ 0.5
9 | GUUCCGUUGGCGUAAUGGUAACGGGUCUCCCUCCUACGGAGAAGACUGCGGGUUCGAGUCCCGUACAGAACG [C24G A37C G67A] | ≤ 0.5
10 | GUUCCGUUGGCGUAAUGGUAACGGGUCUCCCUCCUAAGGAGAAGACUGCGGGUUCGCGUCCCGAACGGAACG [C24G A57C U64A] | ≤ 0.5
11 | GUUCCGUUGGCGUAAUGGUAACGGGUCUCCCUCCUAAGGAGUAGACUGCGGGUUCGAGUCCCGUACGAAACG [C24G A42U G68A] | ≤ 0.5
12 | GUUCCGUUGGCGUAAUGGUAACGGGUCUCCCUCCUAAGGAGAAGACUGCGGGUUCGUGUCCCGUACCGAACG [C24G A57U G67C] | 0.612
13 | GUUCCGUUGGCGUAAUGGUAACGGGUCUCCCUCCUAGGGAGAAGACUGCGGGUUCGAGUCCCCUAGGGAACG [C24G A37G G63C C66G] | ≤ 0.5
14 | GUUCCGUUGGCGUAAUGGUAACGGGUCUCCCUCCUAAGGUGAAGACUGCGGGUUCGAGUCCCGUACCGAACG [C24G A40U G67C] | ≤ 0.5
15 | GUUCCGUUGGCGUAAUGGUAACGGGUCUCCCUCCUAAGGAGUAGCCUGCGGGUUCGAGUCCCGUACGGAACG [C24G A42U A45C] | ≤ 0.5
16 | GUUCCGUUGGCGUAAUGGUAACGGGUCUCCCUCCUUAGGAGAAGACUGCGGGUACGAGUCCCGUACGGAACG [C24G A36U U54A] | ≤ 0.5
17 | GUUCCGUUGGCGUAAUGGUAACGGGUCUCCCUCCUAAGGAGACGACUGCGGGUUCGUGUCCCGUACGGAACG [C24G A43C A57U] | ≤ 0.5
18 | GUUCCGUUGGCGUAAUGGUAACGGGUCUCCCUCCUAAGGAGAAGACUGCGGGUUCGUAUCCCGUUCGGAACG [C24G A57U G58A A65U] | ≤ 0.5
19 | GUUCCGUUGGCGUAAUGGUAACGGGUCUCCCUCCUAAGGAGAAGACUGCGGGUUCGGGUCACGUCUGGAACG [C24G A57G C61A A65C C66U] | ≤ 0.5

Row | Variant | yeast fitness
20 | GUUCCGUUGGCGUAAUGGUAACGGGUCUCCCUCCUAAGGAGAAGCCUGAGGAUUCGAGUCCCGUACGGAACG [C24G A45C C49A G52A] | ≤ 0.5
21 | GUUCCGUUGGCGUAAUGGUAACGGGUCUCCCUCCUGAGGAGAAGGCUGCGGGUUCGAGUCACGUACGGAGCG [C24G A36G A45G C61A A70G] | ≤ 0.5
22 | GUUCCGUUGGCGUAAUGGUAACGGGUCUCCCUCCUGAGCAGAAGACUGCGGGUUUGAGUCCCGUAUGGAACG [C24G A36G G39C C55U C66U] | ≤ 0.5
23 | GUUCCGUUGGCGUAAUGGUAACGGGUCUCCCUCCUAAGGCGAAGACUGCGGGUUCUAGUCCCGUACGGAACG [C24G A40C G56U] | ≤ 0.5
24 | GUUCCGUUGGCGUAAUGGUAACGGGUCUCCCUCCUAAGGGGAAGACUGCGGGUUCGUGUCCCGUACGAAACG [C24G A40G A57U G68A] | ≤ 0.5
25 | GUUCCGUUGGCGUAAUGGUAACGGGUCUCCCUCCUACGGAGAAGACUGCGGGUUCGAAUCCCGUACGAAACG [C24G A37C G58A G68A] | ≤ 0.5
26 | GUUCCGUUGGCGUAAUGGUAACGGGUCUCCCUCCUAAGGAGGAGACUGCGGGUUCGAGUCCCGUACGGAACG [C24G A42G] | 0.587
27 | GUUCCGUUGGCGUAAUGGUAACGGGUCUCCCUCCUAAGGAGCAGACUGCGGGUUCGAGUCCCGUACGGAACG [C24G A42C] | 0.63
28 | GUUCCGUUGGCGUAAUGGUAACGGGUCUCCCUCCUUCGGAGAAGACUGCGGGUUCGAGUCCCGUAUAGAACG [C24G A36U A37C C66U G67A] | ≤ 0.5
29 | GUUCCGUUGGCGUAAUGGUAACGGGUCUCCCUCCUAAGGAGUAGACUGUGGGUUCGAGUCCCGUACCGAACG [C24G A42U C49U G67C] | ≤ 0.5
30 | GUUCCGUUGGCGUAAUGGUAACGGGUCUCCCUCCUGAGGAGAAGACUGCGGGUUCGAGUCCCGUUCGGAACG [C24G A36G A65U] | 0.554
31 | GUUCCGUUGGCGUAAUGGUAACGGGUCUCCCUCCUAAGGAGAAGACUGCGGGUUCGUGUCCCGUACGGCACG [C24G A57U A69C] | ≤ 0.5
32 | GUUCCGUUGGCGUAAUGGUAACGGGUCUCCCUCCUAAGGAGCAGACUGCGGGUUCGAGUCCCGUACGAAACG [C24G A42C G68A] | ≤ 0.5
33 | GUUCCGUUGGCGUAAUGGUAACGGGUCUCCCUCCUAAGGUGAAGACAGCGGGUUCGAGUCCCGUACGGAACG [C24G A40U U47A] | ≤ 0.5
34 | GUUCCGUUGGCGUAAUGGUAACGGGUCUCCCUCCUAAGGAGAGGACAGCGGGUUCGAGUCCCGUACGGAACG [C24G A43G U47A] | ≤ 0.5
35 | GUUCCGUUGGCGUAAUGGUAACGGGUCUCCCUCCUAAGGAGAAGGCUGCGGGGUCGAGUCCCGUACGGAACG [C24G A45G U53G] | ≤ 0.5
36 | GUUCCGUUGGCGUAAUGGUAACGGGUCUCCCUCCUCAGGAGAAGACUGCGGGUUGGAGUCCCGUGCGGAACG [C24G A36C C55G A65G] | ≤ 0.5
37 | GUUCCGUUGGCGUAAUGGUAACGGGUCUCCCUCCUAAGGAGGUGAUUGCGGGUUCGAGUCCUGUACGGAACG [C24G A42G A43U C46U C62U] | ≤ 0.5
